Published values of several laboratories.
Lines come from different studies, so protocols differ.
Target: Rho-associated protein kinase 2 (ROCK2, Homo sapiens, UniProt O75116)

SMILES | observed | action | technique | tested at | endpoint | result
CC(C)(C)c1cc(C=C(C#N)C#N)cc(Br)c1O | enzyme activity | inhibitor |  | 0.5 µM | remaining activity | 95.6%
Cn1cc(-c2cccc(N3CCc4c(sc5c4CC(C)(C)C5)C3=O)c2CO)cc(Nc2ccncn2)c1=O | enzyme activity | inhibitor |  | 1 µM | inhibition | 1%
Cc1nn(C)cc1-c1nc2c(N3CCN(Cc4ccc(Cl)cc4)CC3)c(Cl)cnc2[nH]1 | binding |  | competition with immobilised ligand | 1 µM | remaining binding | 35%
Cn1cc(-c2cc(F)cc(N3CCn4c(cc5c4CCCC5)C3=O)c2CO)cc(Nc2ccc(N3CCN(C4COC4)CC3)cn2)c1=O | enzyme activity | inhibitor |  | 0.1 µM | inhibition | 1%
N#CC1(c2ccccn2)CCN(Cc2cc(C(=O)O)c(=O)n3ccccc23)CC1 | cell-free assay |  | competition with immobilised ligand | 1 µM | remaining binding | 85%
COc1ncccc1-c1cnn2ccc(N3CCN(C(=O)OC(C)C)CC3)nc12 | binding |  | competition with immobilised ligand | 1 µM | remaining binding | 86%
C#Cc1n[nH]c2c(-c3cn([C@@H](C)c4ccccc4)c(=O)[nH]c3=O)cc(F)cc12 | enzyme activity | inhibitor |  | 0.1 µM | inhibition | 3%
Cn1cncc1[C@@](O)(COc1ccc(C#N)cc1-c1ccc(OC(F)(F)F)cc1)c1ccc(C#N)cc1 | cell-free assay |  | competition with immobilised ligand | 1 µM | remaining binding | 100%
Nc1ncc(-c2nc(N3CCOCC3)nc(N3CCOCC3)n2)c(C(F)F)n1 | binding |  | competition with immobilised ligand | 10 µM | remaining binding | 100%
O=c1[nH]c2ccccc2n1C1CCN(Cc2ccc(-c3[nH]c4cc5ncnc5cc4nc3-c3ccccc3)cc2)CC1 | cell-free assay |  |  | 0.5 µM | remaining signal | 109%
C#Cc1n[nH]c2c(-c3cn(C(C)c4ccccn4)c(=O)[nH]c3=O)cc(F)cc12 (stereo not drawn) | enzyme activity | inhibitor |  | 1 µM | inhibition | 4.2%
COc1cc(Nc2ncc(F)c(Nc3ccc4c(n3)NC(=O)C(C)(C)O4)n2)cc(OC)c1OC | binding |  |  | 10 µM | inhibition | 86%
